Active and inactive are the calls of the source. The rule behind the calls is not given here.
Key:
BGC-823 = assay: Cytotoxicity against human BGC823 cells by MTT assay; assay type: functional, cell-based
Bel-7402 = assay: Cytotoxicity against human Bel7402 cells by MTT assay; assay type: functional, cell-based
A2780 = assay: Cytotoxicity against human A2780 cells by MTT assay; assay type: functional, cell-based
HCT-8 = assay: Cytotoxicity against human HCT8 cells by MTT assay; assay type: functional, cell-based
A549 = assay: Cytotoxicity against human A549 cells by MTT assay; assay type: functional, cell-based
Liver microsomes = assay: Antioxidant activity in rat liver microsome assessed as inhibition of Fe2+-cysteine-induced lipid peroxidation after 15 mins; assay type: functional
Outline: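 Rat liver microsomes (1.0 mg microsomal protein in 1 mL 0.1 M PBS, pH 7.4) incubated with […] cysteine plus test sample, 37 °C, 15 min; peroxidation started with 0.05 mM FeSO4. […] Vitamin E positive control.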

Coxsackievirus = assay: Antiviral activity against Coxsackievirus B3 infected in african green monkey Vero cells assessed as inhibition of virus-induced cytopathic effect; assay type: functional, organism-based
Outline: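 Confluent Vero monolayers infected with 100 TCID50 Cox B3; 1 h adsorption at 37 °C, PBS wash, then maintenance medium (MEM + 2% FBS) ± graded compound concentrations at 37 °C. CPE scored once virus control reached 4+; IC50 by Reed and Muench. Ribavirin positive control.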

BV-2 = assay: Inhibition of LPS-induced nitric oxide production in […] BV2 cells after 24 hrs by spectrophotometry; assay type: functional, cell-based; conditions: Mus musculus, BV-2, 24 h
Outline: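 BV2 microglial cells pre-cultured 24 h, then exposed to a range of concentrations and stimulated with E. coli 055:B5 LPS (300 ng/mL) for 24 h. Nitrite in the supernatant was measured with Griess reagent (1% sulfanilamide in 5% H3PO4 plus 0.1% N-(1-naphthyl)ethylenediamine, 1:1) for 20 min at room temperature, read at 550 nm against a sodium nitrite standard curve. Untreated cells served as negative control and curcumin as positive control.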

Compound	Activity (BGC-823)	Activity (Bel-7402)	Activity (A2780)	Activity (HCT-8)	Activity (A549)	IC50 (Liver microsomes)	IC50 (Coxsackievirus) [µM]	IC50 (Liver microsomes; read-out: IC50) [µM]	IC50 (BV-2) [µM]
C[C@@H]1CC[C@@H]2C(C)(C)O[C@@H]3[C@H](C)C(=O)C=C1[C@@]32O	inactive	inactive	inactive	inactive	inactive				
Oc1ccccc1CN1CCCC[C@]1(O)c1cccnc1	inactive	inactive	inactive	inactive	inactive				
COc1c(OC)c2nccc3c4ccccc4n(c1=O)c23 [4,5-DIMETHOXYCANTHIN-6-ONE]	inactive	inactive	inactive	inactive	inactive	Not Active	7.4		
COC(=O)c1c(O)cc(C(C)C)c2cc(C)c(O)cc12	inactive	inactive	inactive	inactive	inactive		11.3	4.9	
Oc1ccccc1CN1CCCC[C@@]1(O)c1cccnc1	inactive	inactive	inactive	inactive	inactive				
VITAMIN E								54.2	
CO[C@]1(C)C(=O)C=C(C(C)C)c2cc(C)c(O)cc21	inactive	inactive	inactive	inactive	inactive		> 20	23.8	
Oc1ccccc1CN1CCCCC1(O)c1cccnc1 (racemic)	inactive	inactive	inactive	inactive	inactive		> 20		
Cc1cc2c(C(C)C)cc(O)c(C=O)c2cc1O	inactive	inactive	inactive	inactive	inactive		1.4	14.7	
Cc1cc2c(c(O)c1O)[C@@H](C)CC[C@@H]2C(C)C [(1S,4R)-7,8-DIHYDROXYCALAMENENE]	inactive	inactive	inactive	inactive	inactive	Not Active	7.4		
NC(=O)c1ncn([C@@H]2O[C@H](CO)[C@@H](O)[C@H]2O)n1 [RIBAVIRIN]							222		
COc1cc(/C=C/C(=O)CC(=O)/C=C/c2ccc(O)c(OC)c2)ccc1O [CURCUMIN]									3.1
Cc1cc2c(C(C)C)ccc(C)c2cc1O	inactive	inactive	inactive	inactive	inactive		5.3	4.3	
CC1=C2OC[C@@H](C)c3c(O)cc(C)c(c32)C(=O)C1=O	inactive	inactive	inactive	inactive	inactive		3.1	17.8	
Oc1ccccc1CN1CCCC[C@H]1c1cccnc1 [(2S)-N-HYDROXYBENZYLANABASINE]	inactive	inactive	inactive	inactive	inactive				6.7
Oc1ccccc1CN1CCCC[C@@H]1c1cccnc1 [(2R)-N-HYDROXYBENZYLANABASINE]	inactive	inactive	inactive	inactive	inactive				> 20
Cc1cc2c(cc1O)[C@@](C)(O)C(=O)C=C2C(C)C [LACINILENE C]	inactive	inactive	inactive	inactive	inactive		15.4	39.8	
Oc1ccccc1CN1CCCCC1c1cccnc1 (racemic)	inactive	inactive	inactive	inactive	inactive		> 20		
CC1=C2OCC(C)c3ccc(C)c(c32)C(=O)C1=O (stereo unspecified) [MANSONONE E]	inactive	inactive	inactive	inactive	inactive		4.7	45.7	
Cc1cc2c(C(C)C)cc(O)c(C)c2cc1O	inactive	inactive	inactive	inactive	inactive		10.1	3.8	
CC1=C(O)C(=O)c2c(C)ccc3c(C)cnc1c23	inactive	inactive	inactive	inactive	inactive		> 20	3.9	
CC1=Cc2c(C(C)C)ccc(C)c2C(=O)C1=O	inactive	inactive	inactive	inactive	inactive	Not Active	> 20		
